Legend:
HeLa = experiment: Antiproliferative activity against human HeLa cells after 48 hrs by MTT assay; assay type: functional, cell-based
[1] = Antiproliferative activity against human KG1 cells after 48 hrs by MTT assay; assay type: functional, cell-based; settings: KG-1, 48 h
K562 = experiment: Antiproliferative activity against human K562 cells after 48 hrs by MTT assay; assay type: functional, cell-based; settings: K562, 48 h
[2] = Antiproliferative activity against human ES2 cells after 48 hrs by MTT assay; assay type: functional, cell-based; settings: ES-2, 48 h
MDA-MB-231 = experiment: Antiproliferative activity against human MDA-MB-231 cells after 48 hrs by MTT assay; assay type: functional, cell-based; settings: MDA-MB-231, 48 h
U-937 = experiment: Antiproliferative activity against human U937 cells after 48 hrs by MTT assay; assay type: functional, cell-based; settings: U-937, 48 h
[3] = Antiproliferative activity against human H7402 cells after 48 hrs by MTT assay; assay type: functional, cell-based; settings: H7402, 48 h
In short: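 Cells kept in RPMI1640 with 10% FBS at 37 °C, 5% CO2. Seeded 5000 per well and allowed at least 4 h to settle, then exposed to a range of compound concentrations for 48 h. 1% MTT solution added for 4 h, formazan dissolved in DMSO over 15 min, OD read at 570 nm. Values are the mean of three experiments.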

HCT-116 = experiment: Antiproliferative activity against human HCT116 cells after 48 hrs by MTT assay; assay type: functional, cell-based; settings: HCT-116, 48 h
[4] = target: Histone deacetylase (HDAC1 and HDAC2) (Homo sapiens, UniProt Q13547+Q92769); experiment: Inhibition of HDAC1/2 in human HeLa cell nuclear extract using Boc-Lys (acetyl)-AMC as substrate preincubated for 30 mins before substrate addition measured after 20 mins by UV-vis spectrophotometer analysis; assay type: cell-based
MCF7 = experiment: Antiproliferative activity against human MCF7 cells after 48 hrs by MTT assay; assay type: functional, cell-based; settings: MCF7, 48 h
[5] = Antiproliferative activity against human 3AO cells after 48 hrs by MTT assay; assay type: functional, cell-based
PC-3 = experiment: Antiproliferative activity against human PC3 cells after 48 hrs by MTT assay; assay type: functional, cell-based; settings: PC-3, 48 h
HEL = experiment: Antiproliferative activity against human HEL cells after 48 hrs by MTT assay; assay type: functional, cell-based
Mus musculus [6] = experiment: Toxicity in human H7402 cells xenografted mouse assessed as change in toxic effect at 100 mg/kg/day, po for 16 days; assay type: organism-based; settings: in vivo, 384 h
In short: (§1)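 H7402 subcutaneous xenograft in male athymic nude mice, seven per group, started once tumors reached about 140 mm³. Compound given daily by gavage for 16 days; controls received an equal volume of PBS. Body weight recorded every three days, and toxicity monitored during treatment.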

Mus musculus [7] = experiment: Toxicity in human H7402 cells xenografted mouse assessed as change in body weight at 100 mg/kg/day, po for 16 days; assay type: organism-based; settings: in vivo, 384 h; in short: as §1
[8] = Antitumor activity against human H7402 cells xenografted in mouse assessed as tumor increment ratio at 100 mg/kg/day, po for 16 days relative to control; assay type: functional
In short: (§2)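 Male athymic nude mice, 4-6 weeks old, inoculated subcutaneously in the right axilla with 6.88×10^7 H7402 cells. After 8 days, at about 140 mm³ mean tumor volume, mice were randomized to groups of seven. Daily gavage for 16 days; controls received an equal volume of PBS. Tumors were measured by caliper every three days, V=ab²/2. T/C% = treated RTV/control RTV, where RTV = Vt/V0. Two-tailed t test.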

[9] = target: T1, Protein deacetylase HDAC6 (Homo sapiens, UniProt Q9UBN7); experiment: Inhibition of HDAC6 (unknown origin) using Boc-Lys (acetyl)-AMC as substrate preincubated for 30 mins before substrate addition measured after 20 mins by UV-vis spectrophotometer analysis
T1 sequence (Q9UBN7 whole entry): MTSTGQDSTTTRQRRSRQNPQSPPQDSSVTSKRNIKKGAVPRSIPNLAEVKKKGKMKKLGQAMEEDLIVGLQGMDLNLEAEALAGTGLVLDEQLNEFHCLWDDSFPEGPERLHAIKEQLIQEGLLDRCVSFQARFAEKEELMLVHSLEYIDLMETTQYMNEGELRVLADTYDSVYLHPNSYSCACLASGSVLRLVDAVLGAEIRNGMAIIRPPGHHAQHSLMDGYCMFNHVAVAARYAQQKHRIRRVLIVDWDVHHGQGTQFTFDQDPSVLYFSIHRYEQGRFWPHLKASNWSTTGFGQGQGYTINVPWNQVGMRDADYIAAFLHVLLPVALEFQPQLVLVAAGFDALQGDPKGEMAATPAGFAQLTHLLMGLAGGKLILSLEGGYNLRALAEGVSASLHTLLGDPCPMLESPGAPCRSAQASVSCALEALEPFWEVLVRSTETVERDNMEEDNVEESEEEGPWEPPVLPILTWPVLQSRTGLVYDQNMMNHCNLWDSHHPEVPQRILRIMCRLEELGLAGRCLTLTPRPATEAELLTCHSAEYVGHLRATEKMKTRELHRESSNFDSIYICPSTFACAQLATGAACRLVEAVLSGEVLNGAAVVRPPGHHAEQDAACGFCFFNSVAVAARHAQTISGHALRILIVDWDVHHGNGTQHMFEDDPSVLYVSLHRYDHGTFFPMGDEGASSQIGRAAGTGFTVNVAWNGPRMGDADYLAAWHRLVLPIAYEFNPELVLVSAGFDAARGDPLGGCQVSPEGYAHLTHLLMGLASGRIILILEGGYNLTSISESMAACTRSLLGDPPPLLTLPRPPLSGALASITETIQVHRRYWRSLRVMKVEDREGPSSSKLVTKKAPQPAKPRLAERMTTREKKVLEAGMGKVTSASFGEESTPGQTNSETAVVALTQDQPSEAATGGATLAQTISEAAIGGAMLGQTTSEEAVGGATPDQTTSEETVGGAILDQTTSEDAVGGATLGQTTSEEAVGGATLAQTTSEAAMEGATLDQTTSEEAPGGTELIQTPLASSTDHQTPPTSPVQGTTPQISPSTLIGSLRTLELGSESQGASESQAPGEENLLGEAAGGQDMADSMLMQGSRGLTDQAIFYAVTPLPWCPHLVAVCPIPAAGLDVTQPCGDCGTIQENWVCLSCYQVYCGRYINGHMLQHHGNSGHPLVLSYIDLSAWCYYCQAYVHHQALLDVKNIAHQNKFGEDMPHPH

Histone deacetylase 3 = Histone deacetylase 3 (Homo sapiens, UniProt O15379); experiment: Inhibition of HDAC3 (unknown origin) using Boc-Lys (acetyl)-AMC as substrate preincubated for 30 mins before substrate addition measured after 20 mins by UV-vis spectrophotometer analysis
Chain of Histone deacetylase 3 (O15379 whole entry): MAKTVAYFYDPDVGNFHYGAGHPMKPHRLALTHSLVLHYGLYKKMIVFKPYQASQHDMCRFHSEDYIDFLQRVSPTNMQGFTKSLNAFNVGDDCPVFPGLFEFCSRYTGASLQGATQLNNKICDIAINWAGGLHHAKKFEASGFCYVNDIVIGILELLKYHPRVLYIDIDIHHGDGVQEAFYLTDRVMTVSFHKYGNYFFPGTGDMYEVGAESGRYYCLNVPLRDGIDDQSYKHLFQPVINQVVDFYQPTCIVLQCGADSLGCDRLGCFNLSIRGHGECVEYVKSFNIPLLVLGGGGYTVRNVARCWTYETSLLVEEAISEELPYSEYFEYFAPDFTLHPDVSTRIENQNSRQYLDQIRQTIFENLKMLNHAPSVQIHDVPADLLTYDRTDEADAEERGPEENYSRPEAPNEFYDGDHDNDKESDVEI

Mus musculus [10] = experiment: Toxicity in human H7402 cells xenografted mouse assessed as change in toxic effect at 60 mg/kg/day, po for 16 days; assay type: organism-based; settings: in vivo, 384 h; in short: as §1
[11] = Antitumor activity against human H7402 cells xenografted in mouse assessed as tumor increment ratio at 60 mg/kg/day, po for 16 days relative to control; assay type: functional; in short: as §2
Histone deacetylase 1 = Histone deacetylase 1 (Homo sapiens, UniProt Q13547); experiment: Inhibition of HDAC1 (unknown origin) using Boc-Lys (acetyl)-AMC as substrate preincubated for 30 mins before substrate addition measured after 20 mins by UV-vis spectrophotometer analysis
Chain of Histone deacetylase 1 (Q13547 whole entry): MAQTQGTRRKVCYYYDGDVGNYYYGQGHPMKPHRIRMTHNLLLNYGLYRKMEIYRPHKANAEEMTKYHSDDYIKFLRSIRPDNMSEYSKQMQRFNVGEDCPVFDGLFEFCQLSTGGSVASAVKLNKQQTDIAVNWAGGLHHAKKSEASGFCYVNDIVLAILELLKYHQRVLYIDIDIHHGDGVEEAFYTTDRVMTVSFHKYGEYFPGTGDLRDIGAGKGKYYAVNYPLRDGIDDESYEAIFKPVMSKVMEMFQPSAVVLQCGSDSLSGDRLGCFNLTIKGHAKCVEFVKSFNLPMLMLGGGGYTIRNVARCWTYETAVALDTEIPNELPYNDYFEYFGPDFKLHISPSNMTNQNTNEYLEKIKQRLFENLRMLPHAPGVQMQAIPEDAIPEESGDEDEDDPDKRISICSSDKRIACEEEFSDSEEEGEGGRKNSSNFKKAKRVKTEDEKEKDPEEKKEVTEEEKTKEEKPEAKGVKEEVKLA

Mus musculus [12] = experiment: Toxicity in human H7402 cells xenografted mouse assessed as change in body weight at 60 mg/kg/day, po for 16 days; assay type: organism-based; settings: in vivo, 384 h; in short: as §1

IC50 (HeLa) [µM] | IC50 (K562) [µM] | IC50 (MDA-MB-231) [µM] | IC50 (U-937) [µM] | IC50 (HCT-116) [µM] | IC50 [4] [µM] | IC50 (MCF7) [µM] | IC50 (PC-3) [µM] | Structure (SMILES) | IC50 [1] [µM] | IC50 [2] [µM] | IC50 [3] [µM] | IC50 [5] [µM] | IC50 (HEL) [µM] | further results
36.1 | 7.23 | 36.4 | 1.49 | 42.4 | 0.0373 | 25 | 11.6 | O=C(CN1C(=O)C2(OCCCCO2)c2cc(Cl)ccc21)Nc1ccc(C(=O)NO)cc1 | 10.1 | 25.3 | 5.34 | 23.6 | 1.29 | 
 |  |  |  |  | 0.22 |  |  | O=C(/C=C/c1ccc(NC(=O)CN2C(=O)C3(OCCO3)c3cc(Br)ccc32)cc1)NO |  |  |  |  |  | 
12.1 | 1.94 | 44.7 | 0.4 | 60.1 | 0.013 | 8.58 | 11 | O=C(CN1C(=O)C2(OCCCO2)c2cc(Br)ccc21)Nc1ccc(C(=O)NO)cc1 | 5.4 | 16.1 | 1.37 | 18.3 | 0.56 | 
11.3 | 5.32 | 57.1 | 2.09 | 41.9 | 0.0344 | 28.4 | 21.9 | O=C(CN1C(=O)C2(OCCCO2)c2cc(Cl)ccc21)Nc1ccc(C(=O)NO)cc1 | 9.19 | 10.1 | 4.64 | 12.3 | 1.25 | 
 |  |  |  |  | > 50 |  |  | O=C(CNC(=O)CN1C(=O)C2(OCCO2)c2cc(Br)ccc21)NO |  |  |  |  |  | 
 |  |  |  |  | 0.31 |  |  | O=C(CN1C(=O)C2(OCCO2)c2ccccc21)Nc1ccc(C(=O)NO)cc1 |  |  |  |  |  | 
26.6 | 0.44 | 82.7 | 1.08 | 0.64 | 0.31 | 5.23 | 4.43 | Nc1ccccc1NC(=O)c1ccc(NC(=O)CN2C(=O)C3(OCCCO3)c3cc(Br)ccc32)cc1 | 5.92 | 6.49 | 1.95 | 9.71 |  | 
 |  |  |  |  | 0.12 |  |  | O=C(CN1C(=O)C2(OCCO2)c2cc(Br)ccc21)Nc1ccc(C(=O)NO)cc1 |  |  |  |  |  | 
 |  |  |  |  | 0.19 |  |  | O=C(CN1C(=O)C2(OCCO2)c2cc(F)ccc21)Nc1ccc(C(=O)NO)cc1 |  |  |  |  |  | 

More lines, now with the values behind:

Structure (SMILES) | IC50 (HeLa) [µM] | IC50 (K562) [µM] | IC50 (MDA-MB-231) [µM] | IC50 (U-937) [µM] | IC50 (HCT-116) [µM] | IC50 [4] [µM] | IC50 (MCF7) [µM] | IC50 (PC-3) [µM] | IC50 [1] [µM] | IC50 [2] [µM] | IC50 [3] [µM] | IC50 [5] [µM] | IC50 (HEL) [µM] | further results
O=C(CCCCCCC(=O)Nc1ccccc1)NO [VORINOSTAT] |  |  |  |  |  |  |  |  |  |  | 10.1 |  |  | Activity (Mus musculus [6]): Non-toxic; Activity (Mus musculus [7]): Non-toxic; T/C [8]: 75.53%
O=C(CCCNC(=O)CN1C(=O)C2(OCCO2)c2cc(Br)ccc21)NO |  |  |  |  |  | 0.92 |  |  |  |  |  |  |  | 
O=C(CN1C(=O)C2(OCCCCO2)c2cc(Br)ccc21)Nc1ccc(C(=O)NO)cc1 | > 50 | 3.91 | 24.1 | 0.66 | 80.2 | 0.0216 | 6.13 | 17.7 | 5.49 | 3.6 | 0.75 | 27.2 | 0.64 | 
COC(=O)c1ccc(NC(=O)CN2C(=O)C3(OCCCO3)c3cc(Br)ccc32)cc1 |  |  |  |  |  | > 50 |  |  |  |  |  |  |  | 
O=C(CCCCCNC(=O)CN1C(=O)C2(OCCO2)c2cc(Br)ccc21)NO |  |  |  |  |  | 0.67 |  |  |  |  |  |  |  | 
O=C(CN1C(=O)C2(OCCO2)c2cc([N+](=O)[O-])ccc21)Nc1ccc(C(=O)NO)cc1 |  |  |  |  |  | > 50 |  |  |  |  |  |  |  | 
O=C(CN1C(=O)C2(OCCO2)c2cc(Cl)ccc21)Nc1ccc(C(=O)NO)cc1 |  |  |  |  |  | 0.37 |  |  |  |  |  |  |  | 
O=C(CCN1C(=O)C2(OCCCO2)c2cc(Br)ccc21)Nc1ccc(C(=O)NO)cc1 | 2.79 | 0.18 | 101 | 0.14 | 1.26 | 0.01013 | 52.6 | 1.91 | 0.32 | 2.8 | 5.33 | 3.25 | 0.33 | IC50 [9]: 0.126 µM; IC50 (Histone deacetylase 3): 0.025 µM; Activity (Mus musculus [10]): Non-toxic; T/C [11]: 62.5%; IC50 (Histone deacetylase 1): 0.201 µM; Activity (Mus musculus [12]): Non-toxic
O=C(CCCN1C(=O)C2(OCCCO2)c2cc(Br)ccc21)Nc1ccc(C(=O)NO)cc1 | 22.2 | 0.39 | 126 | 0.22 | 1.1 | 0.0194 | 13.7 | 7.93 | 0.42 | 6.02 | 0.58 | 21.4 | 0.34 | 
Cc1ccc2c(c1)C1(OCCO1)C(=O)N2CC(=O)Nc1ccc(C(=O)NO)cc1 |  |  |  |  |  | 0.28 |  |  |  |  |  |  |  | 
O=C(CN1C(=O)C2(OCCCO2)c2cc(Br)ccc21)Nc1ccc(C(=O)O)cc1 |  |  |  |  |  | > 50 |  |  |  |  |  |  |  | 
